Values after ≈ are worked out from the molar mass of the structure shown.
Columns and labels:
Assay type in all cases: functional, Salmonella enterica subsp. enterica serovar Typhimurium
Salmonella typhimurium [1] = experiment: Antimicrobial activity against Salmonella enterica serovar Typhimurium S21-1 gyrA+
Summary of the method: (§1)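 MICs measured by broth microdilution on the Sensititre automated system and interpreted by CLSI broth microdilution standards. Ciprofloxacin was also tested by agar dilution, widening the range to 0.0075–128 μg/ml. Quality control strains were E. coli ATCC 25922 and 35218, E. faecalis ATCC 29212, S. aureus ATCC 29213 and P. aeruginosa ATCC 27853.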

Salmonella typhimurium [2] = experiment: Antimicrobial activity against Salmonella enterica serovar Typhimurium S21-2 gyrA+ with ParC S80I mutation; summary of the method: as §1
Salmonella typhimurium [3] = experiment: Antimicrobial activity against Salmonella enterica serovar Typhimurium S21; summary of the method: as §1
Salmonella typhimurium [4] = experiment: Antimicrobial activity against Salmonella enterica serovar Typhimurium CHS18 with GyrA S38F mutation; summary of the method: as §1
Salmonella typhimurium [5] = experiment: Antimicrobial activity against Salmonella enterica serovar Typhimurium CS9 with GyrA S83F, D87N, ParC S80I mutation; summary of the method: as §1
Salmonella typhimurium [6] = experiment: Antimicrobial activity against Salmonella enterica serovar Typhimurium CHS18 tolC::Kan with GyrA S38F mutation; summary of the method: as §1
Salmonella typhimurium [7] = experiment: Antimicrobial activity against Salmonella enterica serovar Typhimurium GyrA S21-1 acrAB::Kan with GyrA S83F mutation; summary of the method: as §1
Salmonella typhimurium [8] = experiment: Antimicrobial activity against Salmonella enterica serovar Typhimurium CHS14 acrAB::Kan with GyrA D87G mutation; summary of the method: as §1
Salmonella typhimurium [9] = experiment: Antimicrobial activity against Salmonella enterica serovar Typhimurium S21-2 with GyrA S83F, ParC S80I mutation; summary of the method: as §1
Salmonella typhimurium [10] = experiment: Antimicrobial activity against Salmonella enterica serovar Typhimurium S21-4 acrAB::Kan with GyrA S83F, ParC S80I mutation; summary of the method: as §1
Salmonella typhimurium [11] = experiment: Antimicrobial activity against Salmonella enterica serovar Typhimurium CHS18 gyrA+ with GyrA S38F mutation; summary of the method: as §1
Salmonella typhimurium [12] = experiment: Antimicrobial activity against Salmonella enterica serovar Typhimurium CS1 tolC::Kan with GyrA S83F, D87N, ParC S80I mutation; summary of the method: as §1
Salmonella typhimurium [13] = experiment: Antimicrobial activity against Salmonella enterica serovar Typhimurium CS3 gyrA+ with GyrA S83F, D87N, ParC S80I mutation; summary of the method: as §1
Salmonella typhimurium [14] = experiment: Antimicrobial activity against Salmonella enterica serovar Typhimurium S21-3 with GyrA S83F, ParC S80I mutation; summary of the method: as §1
Salmonella typhimurium [15] = experiment: Antimicrobial activity against Salmonella enterica serovar Typhimurium CS9 gyrA+ with GyrA S83F, D87N, ParC S80I mutation; summary of the method: as §1
Salmonella typhimurium [16] = experiment: Antimicrobial activity against Salmonella enterica serovar Typhimurium CS1 with GyrA S83F, D87N, ParC S80I mutation; summary of the method: as §1
Salmonella typhimurium [17] = experiment: Antimicrobial activity against Salmonella enterica serovar Typhimurium S21-1 GyrA S83F mutant; summary of the method: as §1
Salmonella typhimurium [18] = experiment: Antimicrobial activity against Salmonella enterica serovar Typhimurium CHS14 with GyrA D87G mutation; summary of the method: as §1
Salmonella typhimurium [19] = experiment: Antimicrobial activity against Salmonella enterica serovar Typhimurium CS1 gyrA+ with GyrA S83F, D87N, ParC S80I mutation; summary of the method: as §1
Salmonella typhimurium [20] = experiment: Antimicrobial activity against Salmonella enterica serovar Typhimurium S21-3 gyrA+ with ParC S80I mutation; summary of the method: as §1
Salmonella typhimurium [21] = experiment: Antimicrobial activity against Salmonella enterica serovar Typhimurium CS3 acrAB::Kan with GyrA S83F, D87N, ParC S80I mutation; summary of the method: as §1
Salmonella typhimurium [22] = experiment: Antimicrobial activity against Salmonella enterica serovar Typhimurium CHS38 gyrA+ with GyrA D87G mutation; summary of the method: as §1
Salmonella typhimurium [23] = experiment: Antimicrobial activity against Salmonella enterica serovar Typhimurium CS1 acrAB::Kan with GyrA S83F, D87N, ParC S80I mutation; summary of the method: as §1
Salmonella typhimurium [24] = experiment: Antimicrobial activity against Salmonella enterica serovar Typhimurium S21-4 gyrA+ with ParC S80I mutation; summary of the method: as §1
Salmonella typhimurium [25] = experiment: Antimicrobial activity against Salmonella enterica serovar Typhimurium S21 gyrA+; summary of the method: as §1
Salmonella typhimurium [26] = experiment: Antimicrobial activity against Salmonella enterica serovar Typhimurium S21-3 tolC::Kan with GyrA S83F, ParC S80I mutation; summary of the method: as §1
Salmonella typhimurium [27] = experiment: Antimicrobial activity against Salmonella enterica serovar Typhimurium S21-2 acrAB::Kan with GyrA S83F, ParC S80I mutation; summary of the method: as §1
Salmonella typhimurium [28] = experiment: Antimicrobial activity against Salmonella enterica serovar Typhimurium S21 tolC::Kan
Summary of the method: (§2)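 MICs by automated broth microdilution panels, interpreted to CLSI broth microdilution standards. Ciprofloxacin additionally tested by agar dilution across 0.0075 to 128 μg/ml. Quality control strains: E. coli ATCC 25922 and 35218, Enterococcus faecalis ATCC 29212, S. aureus ATCC 29213, P. aeruginosa ATCC 27853. Test strains are kanamycin-marked deletion mutants of ground-beef isolate S21.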

Salmonella typhimurium [29] = experiment: Antimicrobial activity against Salmonella enterica serovar Typhimurium CHS14 gyrA+ with GyrA D87G mutation; summary of the method: as §1
Salmonella typhimurium [30] = experiment: Antimicrobial activity against Salmonella enterica serovar Typhimurium S21-3 acrAB::Kan with GyrA S83F, ParC S80I mutation; summary of the method: as §1
Salmonella typhimurium [31] = experiment: Antimicrobial activity against Salmonella enterica serovar Typhimurium S21-4 with GyrA S83F, ParC S80I mutation; summary of the method: as §1
Salmonella typhimurium [32] = experiment: Antimicrobial activity against Salmonella enterica serovar Typhimurium CHS38 acrAB::Kan with GyrA D87G mutation; summary of the method: as §1
Salmonella typhimurium [33] = experiment: Antimicrobial activity against Salmonella enterica serovar Typhimurium CS3 tolC::Kan with GyrA S83F, D87N, parC S80I mutation; summary of the method: as §1
Salmonella typhimurium [34] = experiment: Antimicrobial activity against Salmonella enterica serovar Typhimurium S21-1 tolC::Kan with GyrA S83F mutation; summary of the method: as §1
Salmonella typhimurium [35] = experiment: Antimicrobial activity against Salmonella enterica serovar Typhimurium CHS14 tolC::Kan with GyrA D87G mutant; summary of the method: as §1
Salmonella typhimurium [36] = experiment: Antimicrobial activity against Salmonella enterica serovar Typhimurium S21-2 tolC::Kan with GyrA S83F, ParC S80I mutation; summary of the method: as §1
Salmonella typhimurium [37] = experiment: Antimicrobial activity against Salmonella enterica serovar Typhimurium S21-4 tolC::Kan with GyrA S83F, ParC S80I mutation; summary of the method: as §1
Salmonella typhimurium [38] = experiment: Antimicrobial activity against Salmonella enterica serovar Typhimurium CHS18 acrAB::Kan with GyrA S38F mutation; summary of the method: as §1
Salmonella typhimurium [39] = experiment: Antimicrobial activity against Salmonella enterica serovar Typhimurium CS9 acrAB::Kan with GyrA S83F, D87N, ParC S80I mutation; summary of the method: as §1
Salmonella typhimurium [40] = experiment: Antimicrobial activity against Salmonella enterica serovar Typhimurium CS9 tolC::Kan with GyrA S83F, D87N, ParC S80I mutation; summary of the method: as §1
Salmonella typhimurium [41] = experiment: Antimicrobial activity against Salmonella enterica serovar Typhimurium CHS38 with GyrA D87G mutation; summary of the method: as §1
Salmonella typhimurium [42] = experiment: Antimicrobial activity against Salmonella enterica serovar Typhimurium S21 acrAB::Kan; summary of the method: as §2
Salmonella typhimurium [43] = experiment: Antimicrobial activity against Salmonella enterica serovar Typhimurium CS3 with GyrA S83F, D87N, ParC S80I mutation; summary of the method: as §1
Salmonella typhimurium [44] = experiment: Antimicrobial activity against Salmonella enterica serovar Typhimurium CHS38 tolC::Kan with GyrA D87G mutation; summary of the method: as §1

## CN1C[C@@H]2C[C@H]1CN2c1cc2c(cc1F)c(=O)c(C(=O)O)cn2C1CC1 [DANOFLOXACIN]
Salmonella typhimurium [1]
  MIC: 0.03 µg/mL (≈ 0.0839 µM)
Salmonella typhimurium [2]
  MIC: 1 µg/mL (≈ 2.8 µM)
Salmonella typhimurium [3]
  MIC: 0.03 µg/mL (≈ 0.0839 µM)
Salmonella typhimurium [4]
  MIC: 0.5 µg/mL (≈ 1.4 µM)
Salmonella typhimurium [5]
  MIC: > 16 µg/mL
Salmonella typhimurium [6]
  MIC: 0.06 µg/mL (≈ 0.168 µM)
Salmonella typhimurium [7]
  MIC: 0.06 µg/mL (≈ 0.168 µM)
Salmonella typhimurium [8]
  MIC: 0.03 µg/mL (≈ 0.0839 µM)
Salmonella typhimurium [9]
  MIC: 4 µg/mL (≈ 11.2 µM)
Salmonella typhimurium [10]
  MIC: 0.25 µg/mL (≈ 0.7 µM)
Salmonella typhimurium [11]
  MIC: 0.06 µg/mL (≈ 0.168 µM)
Salmonella typhimurium [12]
  MIC: 4 µg/mL (≈ 11.2 µM)
Salmonella typhimurium [13]
  MIC: 0.06 µg/mL (≈ 0.168 µM)
Salmonella typhimurium [14]
  MIC: > 16 µg/mL
Salmonella typhimurium [15]
  MIC: 0.06 µg/mL (≈ 0.168 µM)
Salmonella typhimurium [16]
  MIC: > 16 µg/mL
Salmonella typhimurium [17]
  MIC: 0.5 µg/mL (≈ 1.4 µM)
Salmonella typhimurium [18]
  MIC: 0.25 µg/mL (≈ 0.7 µM)
Salmonella typhimurium [19]
  MIC: 0.06 µg/mL (≈ 0.168 µM)
Salmonella typhimurium [20]
  MIC: 2 µg/mL (≈ 5.6 µM)
Salmonella typhimurium [21]
  MIC: 4 µg/mL (≈ 11.2 µM)
Salmonella typhimurium [22]
  MIC: < 0.015 µg/mL
Salmonella typhimurium [23]
  MIC: 4 µg/mL (≈ 11.2 µM)
Salmonella typhimurium [24]
  MIC: 4 µg/mL (≈ 11.2 µM)
Salmonella typhimurium [25]
  MIC: 0.03 µg/mL (≈ 0.0839 µM)
Salmonella typhimurium [26]
  MIC: 0.25 µg/mL (≈ 0.7 µM)
Salmonella typhimurium [27]
  MIC: 0.12 µg/mL (≈ 0.336 µM)
Salmonella typhimurium [28]
  MIC: < 0.015 µg/mL
Salmonella typhimurium [29]
  MIC: 0.03 µg/mL (≈ 0.0839 µM)
Salmonella typhimurium [30]
  MIC: 0.25 µg/mL (≈ 0.7 µM)
Salmonella typhimurium [31]
  MIC: > 16 µg/mL
Salmonella typhimurium [32]
  MIC: 0.03 µg/mL (≈ 0.0839 µM)
Salmonella typhimurium [33]
  MIC: 4 µg/mL (≈ 11.2 µM)
Salmonella typhimurium [34]
  MIC: 0.06 µg/mL (≈ 0.168 µM)
Salmonella typhimurium [35]
  MIC: 0.03 µg/mL (≈ 0.0839 µM)
Salmonella typhimurium [36]
  MIC: 0.12 µg/mL (≈ 0.336 µM)
Salmonella typhimurium [37]
  MIC: 0.25 µg/mL (≈ 0.7 µM)
Salmonella typhimurium [38]
  MIC: 0.03 µg/mL (≈ 0.0839 µM)
Salmonella typhimurium [39]
  MIC: 4 µg/mL (≈ 11.2 µM)
Salmonella typhimurium [40]
  MIC: 4 µg/mL (≈ 11.2 µM)
Salmonella typhimurium [41]
  MIC: 0.25 µg/mL (≈ 0.7 µM)
Salmonella typhimurium [42]
  MIC: < 0.015 µg/mL
Salmonella typhimurium [43]
  MIC: > 16 µg/mL
Salmonella typhimurium [44]
  MIC: < 0.015 µg/mL

From ChEMBL document CHEMBL1142136, “Contribution of target gene mutations and efflux to decreased susceptibility of Salmonella enterica serovar typhimurium to fluoroquinolones and other antimicrobials” (2007)
